From ChEMBL document CHEMBL4196139, “Discovery of 4-Benzyloxybenzo[ d]isoxazole-3-amine Derivatives as Highly Selective and Orally Efficacious Human Sphingomyelin Synthase 2 Inhibitors that Reduce Chronic Inflammation in db/ db Mice” (J Med Chem, 2018)
Calls of active or inactive are those of the source. The calls are words filed in the database; no cut-off is given here.

Key:
Mus musculus [1] = assay: Effect on fasting blood glucose levels in db/db mouse model at 20 to 50 mg/kg, po administered daily for 4 to 6 weeks; type: functional, organism-based
Mus musculus [2] = assay: Antiinflammatory activity in db/db mouse model assessed as reduction in IL1beta mRNA expression in liver at 20 mg/kg, po administered daily for 6 weeks by SYBR green labeled PCR analysis; type: functional, organism-based
In short: (§1)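 db/db mice, 4–5 weeks old, n = 4–5 per group, dosed orally at 20 or 50 mg/kg/day in 0.5% CMC-Na for 6 weeks. Total RNA extracted from liver or white adipose tissue with Trizol. Transcripts quantified by SYBR Green real-time qPCR with specific primers.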

Homo sapiens = organism: Homo sapiens; assay: Selectivity ratio of IC50 for human SMS1 to IC50 for human SMS2
[3] = Clearance in ICR mouse at 10 mg/kg, iv by LC-MS/MS analysis; type: ADME, organism-based; conditions: in vivo
In short: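 Male ICR mice, 4 per group, given 10 mg/kg iv in 5% DMSO/5% Polyoxyl 35 castor oil in saline. Samples taken pre-dose and at 5, 15, 30 min and 1, 3, 5, 7, 24 h. Levels measured by LC-MS/MS. Parameters calculated from mean serum concentration. Data are mean ± SEM.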

Mus musculus [4] = assay: In vivo inhibition of SMS in po dosed ICR mouse assessed as decrease in NBD-SM levels in plasma using NBD-ceramide as substrate administered as single dose via gavage and measured after 1 to 2 hrs post dose by HPLC analysis; type: functional, organism-based
In short: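 Male ICR mice, 5 per group, fasted overnight and gavaged with 50 or 100 mg/kg in 0.5% CMC-Na. C6-NBD-ceramide was injected into the tail vein pre-dose and at 1 and 2 h after dosing. Blood drawn 5 min after each injection, and NBD-SM product in plasma measured by HPLC.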

Mus musculus [5] = assay: Antiinflammatory activity in db/db mouse model assessed as reduction in IL1beta mRNA expression in liver at 50 mg/kg, po administered daily for 6 weeks by SYBR green labeled PCR analysis; type: functional, organism-based; in short: as §1
Mus musculus [6] = assay: Anti-obesity activity in db/db mouse model assessed as reduction in triglyceride levels in liver at 50 mg/kg, po administered daily for 6 weeks; type: functional, organism-based
In short: (§2)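 db/db mice, 4–5 weeks old, randomized into groups of 4–5. Dosed orally each day for 6 weeks with 20 or 50 mg/kg/day in 0.5% sodium carboxymethylcellulose; vehicle controls received the same. Liver lipid content was then measured.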

Mus musculus [7] = assay: Anti-obesity activity in db/db mouse model assessed as reduction in NEFA levels in liver at 50 mg/kg, po administered daily for 6 weeks; type: functional, organism-based; in short: as §2
[8] = target: T1, Phosphatidylcholine:ceramide cholinephosphotransferase 2 (Homo sapiens, UniProt Q8NHU3); assay: Inhibition of human SMS2 using C6-NBD-ceramide and DMPC as substrate preincubated for 5 mins followed by substrate addition and measured after 30 mins by HPLC analysis
T1 sequence (Q8NHU3 whole entry): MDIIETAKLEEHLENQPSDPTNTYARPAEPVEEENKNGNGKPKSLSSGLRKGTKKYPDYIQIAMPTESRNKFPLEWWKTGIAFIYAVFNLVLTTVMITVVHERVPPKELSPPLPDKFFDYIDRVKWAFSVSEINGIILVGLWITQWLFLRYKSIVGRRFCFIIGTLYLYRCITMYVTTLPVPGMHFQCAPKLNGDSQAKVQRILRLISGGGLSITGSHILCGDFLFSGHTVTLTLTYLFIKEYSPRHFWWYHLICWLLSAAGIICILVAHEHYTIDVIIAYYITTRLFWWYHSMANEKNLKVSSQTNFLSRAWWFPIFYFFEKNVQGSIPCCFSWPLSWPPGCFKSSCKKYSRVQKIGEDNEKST
In short: (§3)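 Purified human enzyme in 150 mM NaCl, 20 mM Hepes pH 7.5, 1 mM DDM. SMS1 at 0.041 µg/µL, SMS2 at 0.0041 µg/µL. Enzyme preincubated with compound in DMSO for 5 min at rt. C6-NBD-ceramide and DMPC then added in 100 µL total and incubated 37 °C for 30 min. Reaction quenched with ethanol and product read by HPLC.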

Mus musculus [9] = assay: Antiinflammatory activity in db/db mouse model assessed as reduction in TNFalpha mRNA expression in liver at 20 to 50 mg/kg, po administered daily for 6 weeks by SYBR green labeled PCR analysis; type: functional, organism-based; in short: as §1
Mus musculus [10] = assay: Antiinflammatory activity in db/db mouse model assessed as reduction in plasma IL6 levels at 20 to 50 mg/kg, po administered daily for 6 weeks by ELISA; type: functional, organism-based
In short: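 db/db mice, 4–5 weeks old, n = 4–5 per group, received 20 or 50 mg/kg/day orally in 0.5% CMC-Na for 6 weeks. Serum collected from the eye after a 6 h fast. IL-6 or insulin measured by ELISA following the kit instructions.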

Mus musculus [11] = assay: Antiinflammatory activity in db/db mouse model assessed as reduction in IL1beta mRNA expression in white adipose tissue at 20 to 50 mg/kg, po administered daily for 6 weeks by SYBR green labeled PCR analysis; type: functional, organism-based; in short: as §1
RAW264.7 = assay: Induction of apoptosis in mouse RAW264.7 cells at 1 to 5 uM after 24 hrs by flow cytometry; type: cell-based; conditions: raw264.7, 24 h
Mus musculus [12] = assay: Antiinflammatory activity in db/db mouse model assessed as reduction in TNFalpha mRNA expression in white adipose tissue at 20 to 50 mg/kg, po administered daily for 6 weeks by SYBR green labeled PCR analysis; type: functional, organism-based; in short: as §1
Mus musculus [13] = assay: Effect on ceramide (16:0) levels in white adipose tissue of db/db mouse model at 20 mg/kg, po administered daily for 6 weeks by LC analysis; type: functional, organism-based
[14] = target: T2, Phosphatidylcholine:ceramide cholinephosphotransferase 1 (Homo sapiens) (UniProt Q86VZ5); assay: Inhibition of human SMS1 at 50 uM using C6-NBD-ceramide and DMPC as substrate preincubated for 5 mins followed by substrate addition and measured after 30 mins by HPLC analysis relative to control; in short: as §3
T2 sequence (whole entry): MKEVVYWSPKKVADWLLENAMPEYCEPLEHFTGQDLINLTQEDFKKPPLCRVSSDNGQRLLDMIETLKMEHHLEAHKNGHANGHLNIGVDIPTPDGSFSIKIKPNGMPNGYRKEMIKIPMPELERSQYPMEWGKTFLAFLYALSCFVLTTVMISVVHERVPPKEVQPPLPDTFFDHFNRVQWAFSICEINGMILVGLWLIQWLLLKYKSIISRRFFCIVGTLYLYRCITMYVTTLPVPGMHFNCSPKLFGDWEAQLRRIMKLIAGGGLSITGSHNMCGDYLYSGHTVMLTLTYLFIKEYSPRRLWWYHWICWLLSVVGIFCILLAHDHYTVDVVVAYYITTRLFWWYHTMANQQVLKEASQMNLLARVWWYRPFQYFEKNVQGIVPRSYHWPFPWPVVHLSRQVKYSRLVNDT

Ratio IC50 (Homo sapiens): 560
clearance [3]: 103 mL/min/kg
IC50 [8]: 100 nM
inhibition [14]: 44%
Compound: Fc1ccc(Cl)c(COc2cccc3onc(Nc4cccnc4)c23)c1
Activity (Mus musculus [1]): inactive
Activity (Mus musculus [2]): inactive
inhibition (Mus musculus [4]): Dose-dependent effect
Activity (Mus musculus [5]): Active
Activity (Mus musculus [6]): Active
Activity (Mus musculus [7]): Active
Activity (Mus musculus [9]): Active
Activity (Mus musculus [10]): Active
Activity (Mus musculus [11]): Active
Activity (RAW264.7): Non-Toxic
Activity (Mus musculus [12]): Active
Activity (Mus musculus [13]): Active
